In brackets after ≈: the same amount, converted by molar mass. Activity calls are given as the source filed them. The rule behind the calls is not given here.
Legend:
[1] = test system: Mycobacterium tuberculosis; assay: Antimycobacterial activity against multidrug resistant Mycobacterium tuberculosis at 25 ug/ml; assay type: functional, organism-based
In short: (§1)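 MIC determined by agar dilution, following the NCCLS-recommended approach, in duplicate. Strains were M. tuberculosis H37Rv and a multidrug-resistant M. tuberculosis. Concentrations were tested up to 25 µg/mL.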

[2] = test system: Mycobacterium tuberculosis; assay: Antimycobacterial activity against multidrug resistant Mycobacterium tuberculosis; assay type: functional; in short: as §1
Vero = assay: Selectivity index, IC50 for Vero cell line/ MIC for multidrug resistant Mycobacterium tuberculosis; assay type: functional
In short: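 Vero cells were exposed to compound at 62.5 µg/mL for 72 h. Viability was read by MTT conversion to formazan. Selectivity index is the Vero IC50 divided by the agar-dilution MIC against the listed strain.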

In the case of `N/N=C(\S)Nc1ncc(C2CCC2)o1`, the Activity [1] is reported as “inactive”.
Molecule `COc1ccc(/C=N/N=C(\S)Nc2ncc(C3CCC3)o2)cc1` has an MIC [2] of 6.25 µg/mL (≈ 18.9 µM).
`S=C(N/N=C(\c1ccccc1)c1ccc(Br)cc1)Nc1ncc(C2CCC2)o1` was tested, and the MIC [2] was 0.05 µg/mL (≈ 0.11 µM).
`C/C(=N\N=C(/S)Nc1ncc(C2CCC2)o1)c1ccccc1O` showed an MIC [2] of 3.12 µg/mL (≈ 9.44 µM).
`CC[C@@H](CO)NCCN[C@@H](CC)CO` [ETHAMBUTOL] showed an MIC [2] of 25 µg/mL (≈ 122 µM).
With `CO[C@H]1/C=C/O[C@@]2(C)Oc3c(C)c(O)c4c(O)c(c(/C=N/N5CCN(C)CC5)c(O)c4c3C2=O)NC(=O)/C(C)=C\C=C\[C@H](C)[C@H](O)[C@@H](C)[C@@H](O)[C@@H](C)[C@H](OC(C)=O)[C@@H]1C` [RIFAMPIN] the MIC [2] was 3.12 µg/mL (≈ 3.79 µM).
Molecule `COc1cc(/C=N/N=C(\S)Nc2ncc(C3CCC3)o2)ccc1O` has an MIC [2] of 12.5 µg/mL (≈ 36.1 µM).
In the case of `C/C(=N\N=C(/S)Nc1ncc(C2CCC2)o1)c1ccc([N+](=O)[O-])cc1`, the MIC [2] is reported as 0.2 µg/mL (≈ 0.556 µM).
`S=C(N/N=C/c1ccc(Cl)cc1)Nc1ncc(C2CCC2)o1` was tested, and the MIC [2] was 1.56 µg/mL (≈ 4.66 µM).
`C/C(=N\N=C(/S)Nc1ncc(C2CCC2)o1)c1ccccc1` showed an MIC [2] of 3.12 µg/mL (≈ 9.92 µM).
Molecule `CN(C)c1ccc(/C=N/N=C(\S)Nc2ncc(C3CCC3)o2)cc1` has an MIC [2] of 3.12 µg/mL (≈ 9.08 µM).
In the case of `C/C(=N\N=C(/S)Nc1ncc(C2CCC2)o1)c1ccc(N)cc1`, the MIC [2] is reported as 0.78 µg/mL (≈ 2.37 µM).
With `O=[N+]([O-])c1cccc(/C=N/N=C(\S)Nc2ncc(C3CCC3)o2)c1` the MIC [2] was 0.78 µg/mL (≈ 2.26 µM).
`S=C(NN=C(Cc1ccccc1)Cc1ccccc1)Nc1ncc(C2CCC2)o1` gave an MIC [2] of 6.25 µg/mL (≈ 15.4 µM).
With `Oc1ccccc1/C=N/N=C(\S)Nc1ncc(C2CCC2)o1` the MIC [2] was 6.25 µg/mL (≈ 19.8 µM).
Molecule `COc1c(N2CCNC(C)C2)c(F)cc2c(=O)c(C(=O)O)cn(C3CC3)c12` (stereo unspecified) [GATIFLOXACIN] has an MIC [2] of 6.25 µg/mL (≈ 16.6 µM).
`Oc1[nH]c2ccc(F)cc2c1/N=N/C(S)=N/c1ncc(C2CCC2)o1` was tested, and the MIC [2] was 12.5 µg/mL (≈ 34.8 µM).
With `Oc1[nH]c2ccccc2c1/N=N/C(S)=N/c1ncc(C2CCC2)o1` the MIC [2] was 25 µg/mL (≈ 73.2 µM).
Molecule `O=[N+]([O-])c1ccc(/C=N/N=C(\S)Nc2ncc(C3CCC3)o2)cc1` has an MIC [2] of 0.39 µg/mL (≈ 1.13 µM).
Molecule `C/C(=N\N=C(/S)Nc1ncc(C2CCC2)o1)c1ccc(O)cc1` has an MIC [2] of 3.12 µg/mL (≈ 9.44 µM).
Molecule `Cc1ccc(/C=N/N=C(\S)Nc2ncc(C3CCC3)o2)cc1` has an MIC [2] of 3.12 µg/mL (≈ 9.92 µM).
`O=[N+]([O-])c1ccccc1/C=N/N=C(\S)Nc1ncc(C2CCC2)o1` was tested, and the MIC [2] was 0.78 µg/mL (≈ 2.26 µM).
`NNC(=O)c1ccncc1` [ISONIAZID] gave an MIC [2] of 1.56 µg/mL (≈ 11.4 µM).
With `C/C(=N\N=C(/S)Nc1ncc(C2CCC2)o1)c1ccc(C)cc1` the MIC [2] was 0.78 µg/mL (≈ 2.37 µM).
With `S=C(NN=C(c1ccccc1)c1ccccc1)Nc1ncc(C2CCC2)o1` the MIC [2] was 0.1 µg/mL (≈ 0.266 µM) and the Selectivity index (Vero) was greater than 1250.

— ChEMBL document CHEMBL1148530, “Discovery of new antitubercular oxazolyl thiosemicarbazones” (J Med Chem, 2006)
